This is an account of results in ChEMBL document CHEMBL4732105, “First orally bioavailable prodrug of proteolysis targeting chimera (PROTAC) degrades cyclin-dependent kinases 2/4/6 in vivo” (Eur J Med Chem, 2021).

The source made the active and inactive calls. No cut-off for these calls is given here.

A short description of series [1]: Toxicity in mouse C57BL/6J mouse xenografted with B16F10 cells assessed as effect on body weight at 200 mg/kg, po measured after 15 days. To be noted: in vivo, 360 h, time 15 day. The format is organism-based. The method, boiled down: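 C57BL/6J mice injected […] with B16F10 cells and given compound orally. Tumor volume and body weight monitored, and tumors weighed on day 15. Mean ± SD, n = 6.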

Series [2] in a line: Oral bioavailability in Sprague-Dawley rat at 200 mg/kg. The format is ADME, organism-based. To be noted: in vivo. The method, boiled down:
(§1)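 SD rats, n = 3, single dose of prodrug: IV by tail vein at 10 mg/Kg, or PO at 200 mg/Kg. Plasma levels of prodrug and released active degrader followed over 0–12 h. Parameters derived by a non-compartmental model.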

Series [3] in a line: Tmax in Sprague-Dawley rat at 200 mg/kg, po. It is filed as ADME, organism-based. Conditions: in vivo. The method in brief: as §1
Series [4] in a line: AUC (0 to 12 hrs) in Sprague-Dawley rat at 10 mg/kg, iv. It is filed as ADME, organism-based. Also on record: time < 12 hr, route intravenous, dose 10 mg/kg. Conditions: in vivo.
Series [5] in a line: AUC (0 to 12 hrs) in Sprague-Dawley rat at 200 mg/kg, po. The format is ADME, organism-based. On the set-up: time < 12 hr, route oral, dose 200 mg/kg. Conditions: in vivo. The method in brief:
(§2)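 Single oral dose of 200 mg/Kg to SD rats (n = 3). Prodrug and released active degrader quantified in plasma over 0–12 h; Cmax, Tmax and AUC0-12 derived by non-compartmental model.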

Series [6] in a line: Cmax in Sprague-Dawley rat at 10 mg/kg, iv. The format is ADME, organism-based. Also on record: route intravenous, dose 10 mg/kg. To be noted: in vivo.
The nature of series [7]: Cmax in Sprague-Dawley rat at 200 mg/kg, po. The format is ADME, organism-based. Also on record: route oral, dose 200 mg/kg. Conditions: in vivo. The method, boiled down:
as §2

In series [8] the test system is B16-F10. As to the kind of experiment: Antitumor activity against mouse B16F10 cells xenografted in C57BL/6J mouse assessed as supression in tumor size at 200 mg/kg, po measured after 15 days. It is filed as functional, organism-based. Conditions: time 15.0 day. The method, boiled down:
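C57BL/6J mice given B16F10 cells […], then dosed orally versus vehicle. Tumor volume and body weight monitored; tumors weighed on day 15 (n = 6). Tumor tissue (n = 5) immunostained for CDK2/4/6.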

A further series has as its system A-375. As to the kind of experiment: Cytotoxicity against human A375 cells assessed as reduction in cell viability after 72 hrs by MTT assay. It is filed as functional, cell-based. Conditions: A-375, 72 h. The method in brief: (§3)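 Cells exposed to compound for 72 h and viability read by MTT; IC50 from three independent experiments.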
Background: Tetrazolium dyes change colour on reduction, which living cells bring about.

The test system of series [9] is B16-F10. As to the kind of experiment: Cytotoxicity against mouse B16F10 cells assessed as reduction in cell viability after 72 hrs by MTT assay. To be noted: B16-F10, 72 h. It is filed as functional, cell-based. The method in brief: as §3
Series [10] addresses Cyclin-dependent kinase 2/cyclin E1 (Homo sapiens, UniProt P24941). As to the kind of experiment: Inhibition of CDK2/Cyclin E (unknown origin). The format is protein-complex assay.
Series [11] has as its target Cyclin-dependent kinase 4/cyclin D1 (Homo sapiens, UniProt P11802). As to the kind of experiment: Inhibition of CDK4/cyclin D1 (unknown origin). The format is protein-complex assay.
The next series addresses CDK6/cyclin D3 (Homo sapiens, UniProt Q00534). As to the kind of experiment: Inhibition of CDK6/Cyclin D (unknown origin). The format is protein-complex assay.

CDK6/cyclin D3, sequence (P30281 whole entry): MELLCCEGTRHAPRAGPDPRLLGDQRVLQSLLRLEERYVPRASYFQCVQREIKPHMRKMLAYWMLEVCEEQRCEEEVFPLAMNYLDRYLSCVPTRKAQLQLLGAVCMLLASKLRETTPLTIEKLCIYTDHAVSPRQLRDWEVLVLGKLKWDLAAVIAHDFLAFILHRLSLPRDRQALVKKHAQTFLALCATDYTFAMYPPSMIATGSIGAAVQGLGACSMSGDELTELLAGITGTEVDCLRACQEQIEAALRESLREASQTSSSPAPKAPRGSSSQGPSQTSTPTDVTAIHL
CDK6/cyclin D3, sequence (Q00534 whole entry): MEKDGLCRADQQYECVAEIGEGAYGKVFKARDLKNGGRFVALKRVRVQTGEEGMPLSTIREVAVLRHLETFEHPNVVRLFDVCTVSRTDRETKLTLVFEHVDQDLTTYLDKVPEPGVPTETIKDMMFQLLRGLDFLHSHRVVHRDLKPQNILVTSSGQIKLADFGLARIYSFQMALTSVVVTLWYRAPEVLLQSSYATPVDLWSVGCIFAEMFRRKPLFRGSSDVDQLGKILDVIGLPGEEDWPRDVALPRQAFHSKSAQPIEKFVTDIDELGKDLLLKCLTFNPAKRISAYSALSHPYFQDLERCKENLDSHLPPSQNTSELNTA
Cyclin-dependent kinase 4/cyclin D1, sequence (P11802 whole entry): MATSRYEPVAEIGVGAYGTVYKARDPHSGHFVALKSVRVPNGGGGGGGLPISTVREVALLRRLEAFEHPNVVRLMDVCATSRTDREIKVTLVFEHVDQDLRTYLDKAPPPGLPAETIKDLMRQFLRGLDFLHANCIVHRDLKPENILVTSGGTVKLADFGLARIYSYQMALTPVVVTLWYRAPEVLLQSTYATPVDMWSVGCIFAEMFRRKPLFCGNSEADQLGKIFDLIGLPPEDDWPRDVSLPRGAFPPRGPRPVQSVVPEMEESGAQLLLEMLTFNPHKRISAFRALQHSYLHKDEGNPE
Cyclin-dependent kinase 4/cyclin D1, sequence (P24385 whole entry, further chain): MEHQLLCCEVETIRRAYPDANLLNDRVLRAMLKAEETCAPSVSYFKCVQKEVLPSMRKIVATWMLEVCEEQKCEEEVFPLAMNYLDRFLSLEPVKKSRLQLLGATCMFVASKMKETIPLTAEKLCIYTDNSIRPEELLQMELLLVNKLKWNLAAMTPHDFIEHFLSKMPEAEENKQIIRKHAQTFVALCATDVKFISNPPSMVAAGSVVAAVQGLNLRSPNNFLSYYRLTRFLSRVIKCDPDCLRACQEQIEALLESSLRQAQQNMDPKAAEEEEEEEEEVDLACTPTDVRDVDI

As to `CN(C)C(=O)c1cc2cnc(Nc3ccc(C(=O)NCCCCCCNc4cccc5c4C(=O)N(C4CCC(=O)N(COC(=O)C(C)(C)C)C4=O)C5=O)cc3)nc2n1C1CCCC1` (stereo not given), the Activity entry in series [1] is reported as “Non-Toxic”. The compound also registered a bioavailability in series [2] of 68%. Further, the time of peak concentration (Tmax) in series [3] came out at 15 min. Besides, the AUC in series [4] turned out to be 95.7 µg·h/mL; in [5], 2810 µg·h/mL. Also, the Cmax in series [6] amounted to 111 µg/mL; in series [7], 2260 µg/mL. Also, the result with B16-F10 [8] was Active.
For the compound `CN(C)C(=O)c1cc2cnc(Nc3ccc(N4CCNCC4)cn3)nc2n1C1CCCC1` [RIBOCICLIB], the concentration for half-maximal inhibition (IC50) in the series with A-375 and in the series on B16-F10 [9] was more than 10000 nM throughout.
Turning to `Nc1cccc2c1C(=O)N(C1CCC(=O)NC1=O)C2=O` (stereo not given) [POMALIDOMIDE], the IC50 in the series on A-375 and in the series with B16-F10 [9] was more than 10000 nM throughout.
In the case of `COC(=O)c1ccc(Nc2ncc3cc(C(=O)N(C)C)n(C4CCCC4)c3n2)cc1`, the IC50 in [10] turned out to be 390 nM; in [11] it was 112 nM; at CDK6/cyclin D3, 101 nM.

For orientation: bioavailability means dose-corrected exposure relative to a reference, in per cent. A high value points to much systemic uptake. Broadly, the Tmax is the time from dosing to the highest level. By AUC is commonly meant the area under the concentration-time curve, a measure of exposure. Read a low AUC as less exposure. A word on the Cmax: it is the highest concentration seen after dosing. The term IC50 denotes the concentration needed to halve the response being measured.
